In general, pIC50 refers to −log10 of the IC50, conventionally taken in molar units. Low readings indicate a large IC50, high ones a small IC50.

pIC50: −log10 of the molar value.

Chain of Melanocyte-stimulating hormone receptor (Q01727 whole entry): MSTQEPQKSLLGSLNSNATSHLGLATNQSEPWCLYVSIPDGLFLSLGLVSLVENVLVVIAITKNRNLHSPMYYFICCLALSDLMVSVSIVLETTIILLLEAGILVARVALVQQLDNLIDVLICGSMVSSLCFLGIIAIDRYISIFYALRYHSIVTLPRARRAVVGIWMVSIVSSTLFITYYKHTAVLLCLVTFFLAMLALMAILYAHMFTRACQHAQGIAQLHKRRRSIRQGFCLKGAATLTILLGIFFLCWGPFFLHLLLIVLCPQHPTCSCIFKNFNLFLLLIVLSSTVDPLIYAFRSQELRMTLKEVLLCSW

The test concerns the target Melanocyte-stimulating hormone receptor (Mus musculus, UniProt Q01727). The test can be described thus: In vitro binding affinity for the melanoma receptor was determined in the murine melanoma B16/F1 cell line. The method, boiled down:
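Competitive displacement on B16/F1 cells seeded at 0.2 million/well and attached overnight. They were rinsed twice with PBS/0.2% BSA and lysed in 1.0 M NaOH. Cell-bound radioactivity was counted and IC50 fitted.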
In the case of `CC(=O)NC(CCCCNC(=O)CN1CCN(CC(=O)O)CCN(CC(=O)O)CCN(CC(=O)O)CC1)C(=O)NC1[S][ReH]23([OH])[S]C(C(=O)NC(CCCCNC(=O)OCc4ccccc4)C(=O)N4CCCC4C(=O)NC(C(N)=O)C(C)C)NC(=O)C(Cc4c[nH]c5ccccc45)NC(=O)C(CCCNC(=N)N)NC(=O)[C@H](Cc4ccccc4)NC(=O)C(Cc4cnc[nH]4)NC(=O)C(CCC(=O)O)NC(=O)C([S]2)[N]3C1=O` (stereo partly drawn) [Ac-Lys(DOTA)-ReCCEHdFRWCKPV-NH2], the pIC50 is 8.48.

Turning to `CC(C)C(NC(=O)C1CCCN1C(=O)C(CCCCN)NC(=O)C1NC(=O)C(Cc2c[nH]c3ccccc23)NC(=O)C(CCCNC(=N)N)NC(=O)[C@H](Cc2ccccc2)NC(=O)C(Cc2cnc[nH]2)NC(=O)C(CCC(=O)O)NC(=O)C2[S][ReH]3([OH])([S]1)[S]C(NC(=O)CN1CCN(CC(=O)O)CCN(CC(=O)O)CCN(CC(=O)O)CC1)C(=O)[N]23)C(N)=O` (stereo partly drawn) [DOTA-ReCCEHdFRWCKPV-NH2], the pIC50 is 8.92. Compared with the last molecule, the pIC50 is 0.44 log units higher.

Regarding `CC(C)C(NC(=O)C1CCCN1C(=O)C(CCCNC(=N)N)NC(=O)C1NC(=O)C(Cc2c[nH]c3ccccc23)NC(=O)C(CCCNC(=N)N)NC(=O)[C@H](Cc2ccccc2)NC(=O)C(Cc2cnc[nH]2)NC(=O)C(CCC(=O)O)NC(=O)C2[S][ReH]3([OH])([S]1)[S]C(NC(=O)CN1CCN(CC(=O)O)CCN(CC(=O)O)CCN(CC(=O)O)CC1)C(=O)[N]23)C(N)=O` (stereo partly drawn) [DOTA-ReCCEHdFRWCRPV-NH2], the negative-log IC50 (pIC50) was 8.68.

For the origin of these results see BindingDB's records for doi:10.1021/jm010408m (University of Missouri-Columbia, 2002).
